# High-throughput results from PubChem.
# Dynein cargo inh – dynein cargo transport inhibition | actives 0.47% (n = 220,000) | 3617.4 mouse cells, GR-EGFP nuclear translocation imaging; test concentration mostly 20 µM; stimulated with dexamethasone, 1 µM; hits give low values | z-score, hits read low;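 active means plate z-score of nuclear minus cytoplasmic receptor signal below a set negative limit, without overly bright fluorescence or cell loss, cut at about -3.5 in these data, passing the limit was not always enough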;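 further: z-score of nuclear minus cytoplasmic ring GR-EGFP intensity difference per well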
#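 Buffer or medium: tetracycline-free induction medium containing charcoal-stripped FBS / Reagent: dexamethasone agonist, 1.0 µM final, for 30 min / Technique: automated 10x imaging of fixed Hoechst-stained cells / Times: induction 48 h, compound 1 h, agonist 30 min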
# MEKK3 PB1 HTS – modulators (inhibitors or enhancers) of MEK5 binding to human MEKK3 PB1 domain; Q99759; bead-based flow cytometry, Alexa488-MEK5 binding to MEKK3; actives lie on both sides; 0 = blocked by unlabeled MEK5, 100 = vehicle; binding response (% of control), % at 10 µM; actives 1.4% (n = 290,000); AID 1529;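 active means binding response more than 3 SD above or below the average of its plate-row segment, actives on both sides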;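 further: Alexa488 bead fluorescence after subtracting the streptavidin-only scavenger bead signal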
# Target sequence (Q99759 whole entry, looked up, the tested form may be a part): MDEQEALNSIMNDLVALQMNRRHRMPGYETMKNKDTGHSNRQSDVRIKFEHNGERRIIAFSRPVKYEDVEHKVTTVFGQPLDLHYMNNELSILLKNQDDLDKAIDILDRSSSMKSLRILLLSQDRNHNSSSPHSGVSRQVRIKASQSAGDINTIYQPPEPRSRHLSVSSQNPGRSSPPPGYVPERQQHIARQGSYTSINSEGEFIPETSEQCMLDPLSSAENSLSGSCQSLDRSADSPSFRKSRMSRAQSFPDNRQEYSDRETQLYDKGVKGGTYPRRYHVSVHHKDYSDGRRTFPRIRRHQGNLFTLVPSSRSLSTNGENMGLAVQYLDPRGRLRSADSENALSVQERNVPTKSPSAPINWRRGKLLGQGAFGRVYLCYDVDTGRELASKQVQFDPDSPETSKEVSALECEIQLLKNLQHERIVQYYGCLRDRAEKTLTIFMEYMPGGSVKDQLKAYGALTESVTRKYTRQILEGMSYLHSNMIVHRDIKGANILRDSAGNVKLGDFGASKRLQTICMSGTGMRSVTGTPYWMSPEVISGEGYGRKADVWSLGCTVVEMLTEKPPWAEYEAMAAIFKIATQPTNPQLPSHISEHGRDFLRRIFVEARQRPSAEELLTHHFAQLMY
# ATG4B inhibitor – blocks human ATG4B protease cleavage of LC3 substrate; Q9Y4P1; actives 0.51% (n = 340,000); AID 504462; inhibition, % at 8.33 µM; ATG4B cleavage of LC3-PLA2, NBD-HPC fluorescence, 1 h; in the data active means inhibition above about 40%
# B2AR ag – human beta-2 adrenergic receptor agonism by FAP; response, % (concentration not given with the values); actives 0.43% (n = 340,000); P07550; Am2.2-beta2AR cells, FAP receptor internalization, flow cytometry;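 active means response above a set limit, near 3 SD of response in nonfluorescent compounds, cut at about 42% in these data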
# MEKK2 mut-MEK5 – signal of MEK5 binding to mutant human MEKK2 PB1 domain. bead flow cytometry, Alexa488-MEK5 binding to MEKK2 mutant. percent response, % at 10 µM. actives 0.35% (n = 290,000). AID 1530; in the data active means percent response above about 24%, passing the limit was not always enough
# MEKK2 WT-MEK5 – raises or lowers MEK5 binding to wildtype human MEKK2 PB1 domain; Q9Y2U5; bead flow cytometry, Alexa488-MEK5 binding to MEKK2 WT; actives lie on both sides; binding response (% of control), % at 10 µM; actives 1.1% (n = 290,000); AID 1531; in the data active means binding response below about 67% or above about 130%
# MEKK2wt confirm – raises or lowers MEK5 binding to wildtype human MEKK2, retest. shares compounds with MEKK3 PB1 HTS. binding response (% of control), % at 10 µM. actives 2.4% (n = 5,900). bead flow cytometry, Alexa488-MEK5 binding to MEKK2 WT; actives lie on both sides; in the data active means binding response below about 16% or above about 210%; inactive means in between
# MEKK2mut-MEK5 – signal of MEK5 binding to mutant human MEKK2, retest. percent response, % at 10 µM. bead flow cytometry, Alexa488-MEK5 binding to MEKK2 mutant. actives 2% (n = 5,900). AID 1893. shares compounds with MEKK3 PB1 HTS; in the data active means percent response mostly above about 71%, no sharp cut-off; inactive means mostly below about 38%;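 further: higher means compound restores mutant binding toward wildtype level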
# MEKK3 confirm – confirmation of inhibitors of MEK5 binding to human MEKK3. binding response (% of control), % at 10 µM. AID 1894. actives 1.8% (n = 5,900). shares compounds with MEKK3 PB1 HTS. bead flow cytometry, Alexa488-MEK5 binding to MEKK3; hits give low values;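 active means binding response below 72% of control, or above a set upper limit, though filed actives all read lower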
# A number is an active result; 0 = inactive; - = no result given; [ ] = remark or other dose. Most compounds without a hit are left out; they make up all but 2.9% or so of the library.
SMILES,Dynein cargo inh,MEKK3 PB1 HTS,ATG4B inhibitor,B2AR ag,MEKK2 mut-MEK5,MEKK2 WT-MEK5,MEKK2wt confirm,MEKK2mut-MEK5,MEKK3 confirm
CCOC(=O)C(Cc1ccccc1)C(=O)NCc1cccnc1 (stereo not drawn),-,0,0,0,0,0,-,-,-
Cc1onc(-c2c(F)cccc2Cl)c1C(=O)OCC(=O)NC1CC1,0,70[inhibitor],0,0,0,0,0,0,0
COC(=O)CCC(=O)OC1(C)C(=O)C2=CN(CCN3CCOCC3)C(c3ccc(OC)cc3)=CC2=C(Br)C1=O (stereo not drawn),0,0,-,-,0,149,0,0,0
Cc1ccc2nc(Cl)c3cc(C(=O)NCCCN4CCCC4)sc3c2c1,0,0,0,0,0,162,0,0,0
C#CCOCCOCCOCCNc1nc(N2CCN(C(=O)C(Cc3ccc(O)cc3)n3cc(C(N)C(C)CC)nn3)CC2)nc(N2CCN(C(=O)C(Cc3ccc(O)cc3)n3cc(C(N)C(C)CC)nn3)CC2)n1 (stereo not drawn),0,0,0,0,0,145.0,0,0,0
COCCCNC(=O)COc1cc2c(c3oc(=O)c(C)c(C)c13)CCC(C)(C)O2,-,0,0,0,0,0,-,-,-
O=C(OCCC1Oc2cccnc2NC1=O)c1ccc([N+](=O)[O-])cc1 (stereo not drawn),0,74.0[inhibitor],-,-,0,0,0,0,0
Cc1ccc(NC(=O)CNC(=O)c2ccc(C)o2)cc1,-,29[inhibitor],0,0,0,46[inhibitor],0,0,0
Cc1[nH]c2c(ccc3ccccc32)c1C1C(CCN)C1(C)C (stereo not drawn),0,0,0,0,0,208,0,0,0
Cc1ccc(S(=O)(=O)CCC(=O)Nc2cccc([N+](=O)[O-])c2)cc1,0,0,0,0,0,0,-,-,-
CCOc1cc(/C=C(\C(=O)O)c2ccc(S(=O)(=O)N3CCCC3)s2)ccc1OC,-,-,0,0,-,-,-,-,-
CCOc1ccc(CCN2C(=S)N([C@@H](CC(C)C)CN3CCCC3CN3C(=S)NC[C@@H]3Cc3ccc(O)cc3)C[C@@H]2Cc2ccc(O)cc2)cc1 (stereo partly drawn),-,-,-,0,-,-,-,-,-
CC(=O)Nc1cccc(NC(=S)Nc2cccc(Cl)c2Cl)c1,0,0,0,0,0,0,-,-,-
Nc1ccc(-c2nnnn2-c2ccc(N)cc2)cc1,-,0,0,0,0,0,-,-,-
CCOc1ccc(N/C=C/C(=O)c2ccc(OC)cc2)cc1,-,0,0,0,0,0,-,-,-
COCc1ccc(CN2CCC(C(=O)Nc3cccc(-c4cccc(Cl)c4)c3)CC2)o1,-,0,0,0,25.0,177.0,0,0,0
Cc1cccc(C(=O)N/N=C2\CS(=O)(=O)N(C)c3ccsc32)c1,0,0,0,0,0,0,-,-,-
O=C(Nc1cccc(-c2cccc(Cl)c2)c1)C1CCN(CC2CCOC2)CC1 (stereo not drawn),-,0,0,0,41.0,151.0,0,0,0
CCC(=O)Nc1ccc2c(c1)ncn2C,0,75[inhibitor],0,0,0,0,0,0,0
COc1ccc(C=NNC(=O)CCCCC(=O)NN=Cc2ccc(OC)cc2)cc1,-,-,0,0,-,-,-,-,-
C#CCOCCOCCOCCNc1nc(N2CCN(C(=O)CCCCCCCCCCNC(=O)[C@H](CCCCN)n3cc(C)nn3)CC2)nc(N2CCN(C(=O)CCCCCCCCCCNC(=O)[C@@H]([C@H](C)O)n3cc(C)nn3)CC2)n1,-,-,0,0,-,-,-,-,-
O=C(CSc1ncnc2ccccc12)c1cccs1,0,63.0[inhibitor],0,0,0,0,0,0,0
O=[N+]([O-])c1cccc(C=NNC(=S)NC23CC4CC(CC(C4)C2)C3)c1,-,-,0,0,-,-,-,-,-
CC1CCCCC1NC(=O)CO/N=C/c1ccccc1OC(F)F (stereo not drawn),0,71.0[inhibitor],0,0,0,0,0,0,0
NS(=O)(=O)c1ccc(CCNC(=O)C2CCN(S(=O)(=O)c3ccc(Br)s3)CC2)cc1,0,2.0[inhibitor],0,0,0,3.0[inhibitor],0,0,0
SMILES,Dynein cargo inh,MEKK3 PB1 HTS,ATG4B inhibitor,B2AR ag,MEKK2 mut-MEK5,MEKK2 WT-MEK5,MEKK2wt confirm,MEKK2mut-MEK5,MEKK3 confirm
C#CCOCCOCCOCCNc1nc(N2CCN(C(=O)[C@H]([C@@H](C)CC)n3cc(CCCN=C(N)N)nn3)CC2)nc(N2CCN(C(=O)[C@H](CCCCN)n3cc(CCCC)nn3)CC2)n1,0,0,0,0,0,172.0,0,0,0
CC(=O)n1cc([C@H]2C=C(C(=O)N3CCN(Cc4ccc5c(c4)OCO5)CC3)O[C@@H](OCCCCO)C2)c2ccccc21,0,0,0,0,0,0,-,-,-
O=C(N/N=C1\C2CN3CCN(C2)CC1(c1ccccc1)C3)c1ccc(F)cc1,0,0,0,0,0,0,-,-,-
CCOc1ccc(Nc2nc(NCC3CCCO3)c3ccccc3n2)cc1 (stereo not drawn),0,0,0,0,0,166,0,0,0
COc1ccc(CNC(=O)CN2C(=O)COc3ccc(S(=O)(=O)N4CCCCC4)cc32)cc1,-,0,0,0,0,0,-,-,-
Cc1cccc2nc(CSc3ccccc3N)cn12,0,0,0,0,0,0,-,-,-
COCCCn1c(SCC(=O)Nc2ccc(C(C)=O)cc2)nc2ccccc2c1=O,0,39[inhibitor],0,0,0,0,0,0,0
COc1ccc(-c2nn(-c3ccccc3)cc2/C=C/C(=O)OCC(=O)Nc2cccc(C#N)c2)cc1,0,130,0,0,0,0,0,0,0
CCN(CC)c1cc(C)c(C#N)c2nc3ccccc3n12,0,0,0,0,0,0,-,-,-
O=C(c1ccc(S(=O)(=O)N2CCCC2)cc1)N1CCCc2ccccc21,0,0,0,0,27.0,0,0,0,0
C[C@H]1CN([C@@H](C)CO)C(=O)c2cc(NC(=O)C3CCCCC3)ccc2O[C@H]1CN(C)C(=O)Nc1ccc2c(c1)OCO2,-,-,0,0,-,-,-,-,-
CCNS(=O)(=O)c1ccc(CCC(=O)NCc2ccncc2)cc1,-,0,0,0,0,0,-,-,-
CCOC(=O)Cn1c(=N)n(CCOc2ccc3ccccc3c2)c2ccccc21,0,0,0,0,0,146,0,0,0
CN(CCO)C(=O)c1cccc2c1-c1ccccc1C2=O,0,81[inhibitor],0,0,0,0,0,0,0
COc1ccccc1NS(=O)(=O)c1cc(NC(=O)Nc2ccc(Cl)cc2Cl)ccc1N1CCCCC1,0,0,0,0,0,0,-,-,-
O=C(Nc1cc(F)cc(F)c1)c1ccc(NCCc2ccccc2)c([N+](=O)[O-])c1,0,0,0,0,0,0,-,-,-
CC1CCC(C(C)C)C(OCC(O)C[N+]2(C)CCCCC2)C1 (stereo not drawn),0,0,0,0,0,0,-,-,-
C#CCOCCOCCOCCNc1nc(N2CCN(C(=O)[C@H](CCC(=O)O)n3cc(C(N)CC(C)C)nn3)CC2)nc(N2CCN(C(=O)[C@H](Cc3ccc(O)cc3)n3cc(C(N)CC(C)C)nn3)CC2)n1 (stereo partly drawn),0,0,0,0,0,0,-,-,-
